# Assays:
# [1] = Intrinsic clearance in rat liver microsomes at 1 uM after 30 mins by LC-MS HRMS analysis; assay type: ADME; conditions: read-out: CLH
# [2] = biological target: Serine/threonine-protein kinase PIM (Homo sapiens, UniProt P11309+Q9P1W9+Q86V86); assay: Inhibition of Pim1/2 in human KMS-12 cells assessed as decrease in BAD phosphorylation at Ser112 by Western blot method; assay type: cell-based
# [3] = biological target: Serine/threonine-protein kinase pim-1 (Homo sapiens, UniProt P11309); assay: Inhibition of recombinant Pim1 (unknown origin) by electrochemiluminescence assay
# [4] = Intrinsic clearance in human liver microsomes at 1 uM after 30 mins by LC-MS HRMS analysis; assay type: ADME; conditions: read-out: CLH
# [5] = biological target: Serine/threonine-protein kinase pim-2 (Homo sapiens, UniProt Q9P1W9); assay: Inhibition of recombinant Pim2 (unknown origin) by electrochemiluminescence assay
# [6] = AUC (0 to infinity) in Sprague-Dawley rat at 5 mg/kg, po; assay type: ADME, organism-based; parameters: dose 5 mg/kg, route oral, time infinity; conditions: in vivo; for AUC(0-inf): Sprague-Dawley
# How it was run: (§1)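 Male Sprague Dawley rats, 3 animals per dosing route, mean values. iv dose 2 mg/kg as a solution in DMSO; po dose 5 mg/kg in 1% Tween 80, 2% HPMC, 97% water/methanesulfonic acid pH 2.2.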
# [7] = Volume of distribution at steady state in Sprague-Dawley rat at 2 mg/kg, iv; assay type: ADME, organism-based; conditions: in vivo, read-out: Vdss; how it was run: as §1
# [8] = Clearance in Sprague-Dawley rat at 2 mg/kg, iv; assay type: ADME, organism-based; conditions: in vivo; for clearance: Sprague-Dawley; how it was run: as §1
# [9] = Oral bioavailability in Sprague-Dawley rat at 5 mg/kg; assay type: ADME, organism-based; conditions: in vivo; for bioavailability: Sprague-Dawley; how it was run: as §1
# [10] = Mean residence time in Sprague-Dawley rat at 2 mg/kg, iv; assay type: ADME, organism-based; conditions: in vivo; how it was run: as §1
# [11] = Clearance in Sprague-Dawley rat at 2 mg/kg, iv relative to liver blood flow; assay type: ADME, organism-based; conditions: in vivo; how it was run: as §1
# [12] = biological target: Voltage-gated inwardly rectifying potassium channel KCNH2 (Homo sapiens, UniProt Q12809); assay: Inhibition of radiolabeled dofetilide binding to human ERG expressed in HEK293 cells
# Sequence of Voltage-gated inwardly rectifying potassium channel KCNH2 (Q12809 whole entry): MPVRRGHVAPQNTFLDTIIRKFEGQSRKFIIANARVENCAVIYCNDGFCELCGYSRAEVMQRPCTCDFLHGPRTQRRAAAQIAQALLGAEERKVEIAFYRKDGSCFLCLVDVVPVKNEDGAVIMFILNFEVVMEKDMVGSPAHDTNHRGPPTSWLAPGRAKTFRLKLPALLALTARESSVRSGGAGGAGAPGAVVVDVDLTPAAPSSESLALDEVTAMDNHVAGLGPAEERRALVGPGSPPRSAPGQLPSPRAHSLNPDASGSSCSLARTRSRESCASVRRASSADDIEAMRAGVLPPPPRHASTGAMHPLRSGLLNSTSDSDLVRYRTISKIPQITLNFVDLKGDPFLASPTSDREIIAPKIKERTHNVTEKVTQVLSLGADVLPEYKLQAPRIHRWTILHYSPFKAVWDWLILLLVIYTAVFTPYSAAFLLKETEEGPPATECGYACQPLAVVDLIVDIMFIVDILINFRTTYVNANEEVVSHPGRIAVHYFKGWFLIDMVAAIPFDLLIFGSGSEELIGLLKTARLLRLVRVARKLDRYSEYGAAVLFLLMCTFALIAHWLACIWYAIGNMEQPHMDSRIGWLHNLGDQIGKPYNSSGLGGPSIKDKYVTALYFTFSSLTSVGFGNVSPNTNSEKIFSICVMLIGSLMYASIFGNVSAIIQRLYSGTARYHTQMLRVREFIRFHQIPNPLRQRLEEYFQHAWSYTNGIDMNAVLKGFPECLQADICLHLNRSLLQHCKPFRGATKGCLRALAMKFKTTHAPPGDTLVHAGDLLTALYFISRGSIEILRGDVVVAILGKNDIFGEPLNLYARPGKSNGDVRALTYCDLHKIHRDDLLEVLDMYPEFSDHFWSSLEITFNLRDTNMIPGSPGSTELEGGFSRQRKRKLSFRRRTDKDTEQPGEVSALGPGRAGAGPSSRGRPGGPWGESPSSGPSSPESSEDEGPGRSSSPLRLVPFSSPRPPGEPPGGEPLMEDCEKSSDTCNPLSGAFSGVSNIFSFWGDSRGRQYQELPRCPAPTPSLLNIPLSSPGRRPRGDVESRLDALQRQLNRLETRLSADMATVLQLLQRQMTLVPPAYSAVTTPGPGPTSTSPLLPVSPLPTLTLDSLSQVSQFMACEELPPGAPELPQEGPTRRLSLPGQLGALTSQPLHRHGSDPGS
# Sequence of Serine/threonine-protein kinase pim-2 (Q9P1W9 whole entry): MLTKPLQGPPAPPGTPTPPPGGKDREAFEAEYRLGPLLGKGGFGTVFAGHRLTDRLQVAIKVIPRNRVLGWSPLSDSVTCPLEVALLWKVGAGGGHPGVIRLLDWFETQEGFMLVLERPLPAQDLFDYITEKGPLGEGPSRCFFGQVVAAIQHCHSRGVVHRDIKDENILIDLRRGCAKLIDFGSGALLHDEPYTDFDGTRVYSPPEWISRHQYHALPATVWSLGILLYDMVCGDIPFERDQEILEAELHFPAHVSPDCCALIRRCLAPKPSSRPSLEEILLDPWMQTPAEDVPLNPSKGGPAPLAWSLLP
# Sequence of Serine/threonine-protein kinase pim-1 (P11309 whole entry): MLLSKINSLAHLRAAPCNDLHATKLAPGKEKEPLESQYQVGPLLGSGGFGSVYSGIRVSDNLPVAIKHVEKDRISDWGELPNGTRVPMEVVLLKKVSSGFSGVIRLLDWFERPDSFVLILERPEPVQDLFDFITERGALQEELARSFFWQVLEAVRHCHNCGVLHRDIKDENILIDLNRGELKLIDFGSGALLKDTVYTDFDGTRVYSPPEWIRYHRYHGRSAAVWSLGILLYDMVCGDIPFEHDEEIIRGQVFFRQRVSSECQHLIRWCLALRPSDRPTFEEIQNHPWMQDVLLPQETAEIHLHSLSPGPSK
Structure (SMILES),microsomal CLint at 1 µM [1] [µL/min/mg],IC50 [2] [nM],IC50 [3] [nM],microsomal CLint at 1 µM [4] [µL/min/mg],further results
N[C@H]1CCCN(c2ccncc2Nc2ncc3ccc(-c4ccccc4F)nn23)C1,120,1536,0.23,48,IC50 [5]: 1.6 nM
N[C@H]1CCCN(c2ccncc2Nc2ncc3ccc(-c4ccccc4Cl)nn23)C1,122,2668,–,90,IC50 [5]: 3.4 nM
C[C@@H]1CC[C@H](N)CN1c1ccncc1Nc1ncc2ccc(-c3cccc(F)n3)nn12,194,–,–,71,–
N[C@H]1CCCN(c2ccncc2Nc2ncc3ccc(-c4ccccn4)nn23)C1,< 10,1760,–,< 10,–
N[C@H]1CCC[C@@H](c2ccncc2Nc2ncc3ccc(-c4c(F)cccc4F)nn23)C1 (racemic),106,5120,3.7,< 10,–
N[C@H]1CCCN(c2ccncc2Nc2ncc3ccc(-c4c(F)cccc4F)nn23)C1,130,403,0.07 to 0.1,66,AUC [6]: 3.7 µM·h; Vd [7]: 7.9 L/kg; CL [8]: 23.3 mL/min/kg; F [9]: 16%; MRT [10]: 5.6 h; CL [11]: 40%
N[C@H]1CCCN(c2ccncc2Nc2ncc3ccc(-c4ncccc4F)nn23)C1,40,–,–,36,AUC(0-inf) [6]: 7.3 µM·h; Vd [7]: 3.3 L/kg; clearance [8]: 11.7 mL/min/kg; bioavailability [9]: 28%; MRT [10]: 4.1 h; CL [11]: 21%
N[C@H]1CCCN(c2ccncc2Nc2ncc3ccc(Cl)nn23)C1,27,–,–,18,–
N[C@H]1CCCN(c2ccncc2Nc2ncc3ccc(-c4ccc(Cl)cc4Cl)nn23)C1,260,5007,1.8,100,–
N[C@H]1CCCN(c2sncc2Nc2ncc3ccc(-c4c(F)cccc4F)nn23)C1,167,–,56,28,IC50 [5]: 148 nM
N[C@H]1CCCN(c2ccccc2Nc2ncc3ccc(-c4c(F)cccc4F)nn23)C1,63,3440,–,82,–
N[C@H]1CCCN(c2ccncc2Nc2ncc3ccc(-c4ccc(F)cc4F)nn23)C1,132,1761,0.38,31,IC50 [5]: 3.1 nM
N[C@H]1CCCN(c2ccncc2Nc2ncc3ccc(-c4cccnc4F)nn23)C1,39,6599,0.23,34,–
N[C@H]1CCCN(c2ccnc(NC(=O)c3c[nH]c4ccc(-c5ccccc5F)nc34)c2)C1,–,–,65,–,IC50 [5]: 314 nM
C[C@@H]1C[C@H](N)CN(c2ccncc2Nc2ncc3ccc(-c4ncccc4F)nn23)C1,91,–,–,33,AUC(0-inf) [6]: 3.2 µM·h; Vd [7]: 6.7 L/kg; clearance [8]: 26.7 mL/min/kg; bioavailability [9]: 60%; MRT [10]: 4.3 h
N[C@H]1CCCN(c2ccncc2Nc2ncc3ccc(-c4nccs4)nn23)C1,54,602,–,27,IC50 [5]: 2.9 nM
C[C@@H]1CCN(c2ccncc2Nc2ncc3ccc(-c4c(F)cccc4F)nn23)C[C@H]1N,219,212,0.035,71,IC50 [5]: 0.18 nM
C[C@]1(N)CCCN(c2ccncc2Nc2ncc3ccc(-c4c(F)cccc4F)nn23)C1 (racemic),311,–,–,91,–
C[C@H]1CCN(c2ccncc2Nc2ncc3ccc(-c4c(F)cccc4F)nn23)C[C@H]1N,> 399,2982,0.26,130,–
N[C@H]1CCCN(c2ncncc2Nc2ncc3ccc(-c4c(F)cccc4F)nn23)C1,110,> 15800,–,28,–

# Continued, in another order:
microsomal CLint at 1 µM [1] [µL/min/mg],IC50 [2] [nM],IC50 [3] [nM],microsomal CLint at 1 µM [4] [µL/min/mg],Structure (SMILES),further results
312,–,–,–,C[C@H]1[C@@H](N)CCCN1c1ccncc1Nc1ncc2ccc(-c3c(F)cccc3F)nn12,–
> 399,–,–,443,N[C@@H]1CN(c2ccncc2Nc2ncc3ccc(-c4c(F)cccc4F)nn23)CC[C@H]1F,–
143,983,0.78,51,N[C@H]1C[C@@H](F)CN(c2ccncc2Nc2ncc3ccc(-c4c(F)cccc4F)nn23)C1,–
> 399,–,–,399,Fc1cccc(F)c1-c1ccc2cnc(Nc3cnccc3N3CCCCC3)n2n1,–
477,–,–,80,C[C@H]1CC[C@H](N)CN1c1ccncc1Nc1ncc2ccc(-c3c(F)cccc3F)nn12,–
> 399,4807,2.9,472,O[C@H]1CCCN(c2ccncc2Nc2ncc3ccc(-c4c(F)cccc4F)nn23)C1,–
> 399,–,–,203,C[C@@H]1CC[C@H](N)CN1c1ccncc1Nc1ncc2ccc(-c3c(F)cccc3F)nn12,AUC(0-inf) [6]: 3.3 µM·h; Vd [7]: 21.7 L/kg; clearance [8]: 91.7 mL/min/kg; bioavailability [9]: 141%; MRT [10]: 4 h; IC50 [12]: 19700 nM
347,–,–,111,C[C@H]1C[C@H](N)CN(c2ccncc2Nc2ncc3ccc(-c4c(F)cccc4F)nn23)C1,–
344,–,–,79,C[C@@H]1[C@@H](N)CCCN1c1ccncc1Nc1ncc2ccc(-c3c(F)cccc3F)nn12,–
185,–,–,66,CN[C@H]1CCCN(c2ccncc2Nc2ncc3ccc(-c4c(F)cccc4F)nn23)C1,–
61,–,–,67,N[C@H]1CCCN(c2cnccc2Nc2ncc3ccc(-c4c(F)cccc4F)nn23)C1,–
< 14,–,–,15,N[C@H]1CCN(c2ccncc2Nc2ncc3ccc(-c4c(F)cccc4F)nn23)C1,–
280,–,–,90,N[C@@H]1CCCN(c2ccncc2Nc2ncc3ccc(-c4c(F)cccc4F)nn23)C1,–

# — ChEMBL document CHEMBL3864151, “Discovery of imidazopyridazines as potent Pim-1/2 kinase inhibitors” (Bioorg Med Chem Lett, 2016)
